Here are results for two molecules from ChEMBL document CHEMBL4190216, “Asymmetric 1,5-diarylpenta-1,4-dien-3-ones: Antiproliferative activity in prostate epithelial cell models and pharmacokinetic studies” (Eur J Med Chem, 2017).

Data set [1] can be described thus: AUC in Sprague-Dawley rat at 10 mg/kg administered via oral gavage by HPLC-MS/MS analysis. The data set is classed as ADME, organism-based. To be noted: in vivo.
Data set [2] can be described thus: Tmax in Sprague-Dawley rat at 10 mg/kg administered via oral gavage by HPLC-MS/MS analysis. It counts as ADME, organism-based. To be noted: in vivo.
Data set [3] has as its system LNCaP. Description: Antiproliferative activity against human LNCAP cells assessed as decrease in cell viability after 3 days by WST assay. It counts as functional, cell-based. To be noted: 72 h. Summed up: (§1)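 Cells were seeded at 3,200 per well. PC-3 and LNCaP were grown in RPMI-1640 and DU-145 in EMEM, each with 10% FBS and 1% penicillin/streptomycin, at 37 °C and 5% CO2. Cells were exposed for 3 days to at least five concentrations, with DMSO as vehicle control. WST-1 reagent was then added for 3 h at 37 °C and absorbance read at 430 nm. IC50 came from linear inhibition, averaged over triplicates.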

For data set [4], the system named is DU-145. Description: Antiproliferative activity against human DU145 cells assessed as decrease in cell viability after 3 days by WST assay. To be noted: DU-145, 72 h. It counts as functional, cell-based. Summed up: as §1
The test system of data set [5] is LNCaP. The data set is described as follows: Potency index, ratio of curcumin IC50 to test compound IC50 for human LNCAP cells. The data set is classed as functional.
A further data set deals with VCaP. Description: Antiproliferative activity against human VCaP cells expressing androgen receptor splice variants assessed as decrease in cell viability after 5 days by trypan blue exclusion assay. The data set is classed as functional, cell-based. Particulars: 120 h.
The subject of data set [6] is PC-3. The data set is described as follows: Antiproliferative activity against human PC3 cells assessed as decrease in cell viability after 3 days by WST assay. Particulars: PC-3, 72 h. The data set is classed as functional, cell-based. Summed up: as §1
Data set [7] is described as follows: Cmax in Sprague-Dawley rat at 10 mg/kg administered via oral gavage by HPLC-MS/MS analysis. The arrangement: dose 10 mg/kg, route oral. To be noted: in vivo. The data set is classed as ADME, organism-based.
The test system of data set [8] is PC-3. The data set is described as follows: Potency index, ratio of curcumin IC50 to test compound IC50 for human PC3 cells. The data set is classed as functional.
In the next data set the test system is CWR22R. The data set is described as follows: Antiproliferative activity against human 22Rv1 cells expressing androgen receptor splice variants assessed as decrease in cell viability after 5 days by trypan blue exclusion assay. It counts as functional, cell-based. To be noted: 22Rv1, 120 h.
Data set [9] in a line: Plasma concentration in Sprague-Dawley rat at 10 mg/kg administered via oral gavage measured at 3 hrs by HPLC-MS/MS analysis. It counts as ADME, organism-based.
Data set [10] has as its system DU-145. Description: Potency index, ratio of curcumin IC50 to test compound IC50 for human DU145 cells. The data set is classed as functional.
For data set [11], the system named is Rattus norvegicus. The data set is described as follows: Acute toxicity in Sprague-Dawley rat at 10 mg/kg administered via oral gavage. The data set is classed as organism-based. To be noted: in vivo. Summed up:
(§2)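 Male Sprague-Dawley rats (250–300 g, n = 4) each received a single 10 mg/kg oral gavage dose. The vehicle was 5% DMSO, 40% polyethylene glycol 400 and 55% saline. Blood was drawn from the lateral tail vein at 1, 3, 6 and 24 h for plasma drug levels. Toxicity was scored as observed deaths after dosing.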

The nature of data set [12]: Drug metabolism in human liver microsomes assessed as (1Z,4E)-5-(1-ethyl-1H-benzo[d]imidazol-2-yl)-1-hydroxy-1-(2-methyl-4-(trifluoromethyl)thiazol-5-yl)penta-1,4-dien-3-one formation at 10 mM after 60 mins by UHPLC analysis. The data set is classed as ADME, microsome. Summed up: (§3)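 Pooled human liver microsomes in potassium phosphate buffer (pH 7.4) with NADPH solutions A and B were preincubated for 5 min at 37 °C. Compound was then added from a 10 mM stock (3 μL into 300 μL total) and incubated 60 min at 37 °C. Reactions were quenched with an equal volume of methanol and centrifuged (10,000 × g, 4 min, 4 °C). Supernatant went to UHPLC–high-resolution MS for metabolite identification.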
For orientation: Microsomes from liver hold many membrane-bound enzymes, among them those of drug oxidation.

A short description of data set [13]: Plasma concentration in Sprague-Dawley rat at 10 mg/kg administered via oral gavage measured after 1 day by HPLC-MS/MS analysis. The data set is classed as ADME, organism-based.
Data set [14] can be described thus: Retention time of the compound. The data set is classed as physicochemical.
A short description of data set [15]: Plasma concentration in Sprague-Dawley rat at 10 mg/kg administered via oral gavage measured at 1 hr by HPLC-MS/MS analysis. It counts as ADME, organism-based.
Data set [16] relates to PWR-1E. The data set is described as follows: Antiproliferative activity against human PWR-1E cells expressing androgen receptor and PSA assessed as decrease in cell viability after 3 days by WST assay. It counts as functional, cell-based. Particulars: 72 h. Summed up:
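Non-malignant prostate epithelial PWR-1E (adenovirus 12/SV40-immortalized) was seeded at 5,000 per well. Cells were exposed for 3 days at 37 °C in a CO2 incubator to at least five concentrations, with DMSO as vehicle control. WST-1 reagent was then added for 3 h at 37 °C and absorbance read at 430 nm. IC50 came from linear inhibition, as the mean of triplicate determinations.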

Data set [17] in a line: Plasma concentration in Sprague-Dawley rat at 10 mg/kg administered via oral gavage measured at 6 hrs by HPLC-MS/MS analysis. The data set is classed as ADME, organism-based.
The nature of data set [18]: Drug metabolism in human liver microsomes assessed as (1Z,4E)-1-(1-ethyl-1H-benzo[d]imidazol-2-yl)-1-hydroxy-5-(2-methyl-4-(trifluoromethyl)thiazol-5-yl)penta-1,4-dien-3-one formation at 10 mM after 60 mins by UHPLC analysis. It counts as ADME, microsome. Summed up: as §3
Data set [19] in a line: Antiproliferative activity against human LNCaP95 cells expressing androgen receptor splice variants assessed as decrease in cell viability after 5 days by trypan blue exclusion assay. It counts as functional, cell-based. To be noted: LNCaP-95, 120 h.
Data set [20] concerns Rattus norvegicus. Description: Acute toxicity in Sprague-Dawley rat assessed as mortality at 10 mg/kg administered via oral gavage after 72 hrs. It counts as organism-based. To be noted: in vivo. Summed up:
as §2

Data set [21] concerns PWR-1E. Description: Potency index, ratio of curcumin IC50 to test compound IC50 for human PWR-1E cells expressing androgen receptor and PSA. The data set is classed as functional.

Regarding `CCn1c(/C=C/C(=O)/C=C/c2sc(C)nc2C(F)(F)F)nc2ccccc21`, the AUC (as a rule, the area under the concentration-time curve, a measure of exposure) in [1] worked out at 18300 ng·h/mL. Further, in [2], the time to peak (Tmax) (in general, the time from dosing to the highest level) stood at 6 h. The half-inhibitory concentration (IC50) (as a rule, the concentration needed to halve the response being measured) in the data set on LNCaP [3] is 250 nM; in the data set on DU-145 [4], 500 nM; in the data set with VCaP, 1410 nM; in the data set on PC-3 [6], 230 nM; in the data set on CWR22R, 220 nM; with PWR-1E [16] it was 80 nM. Moreover, the IC50 in data set [19] stood at 380 nM. The figures for the “Ratio IC50” value with LNCaP [5], in the data set on PC-3 [8] and in the data set with DU-145 [10] were 54, 110 and 53, respectively. Besides, in [7], the concentration peaked (Cmax) at 3.25 µM. The concentration at 3 h in [9] worked out at 982 ng/mL. Moreover, the Activity entry with Rattus norvegicus [11] was “Non-Toxic”. For the same molecule, the Drug metabolism result in data set [12] and in [18] was “Metabolite_Detected” in each case. Also, the concentration at 24 h in data set [13] was 314 ng/mL. The same molecule yielded a Retention_time in data set [14] of 5.05 min. The molecule further showed a concentration at 1 h in [15] of 112 ng/mL. Moreover, the concentration at 6 h in data set [17] worked out at 1230 ng/mL.
On to `CC(C)n1c(/C=C/C(=O)/C=C/c2ccccn2)nc2ccccc21`, for which the Activity result in the data set with Rattus norvegicus [20] is on record as “Toxic”. In data set [1], this molecule returned an AUC of 17600 ng·h/mL. Besides, in [2], the Tmax amounted to 3 h. For the same molecule, the IC50 in the data set with LNCaP [3] was 30 nM; with DU-145 [4], 120 nM; in the data set on VCaP, 640 nM; in the data set on PC-3 [6], 40 nM; in the data set with CWR22R, 450 nM; in the data set with PWR-1E [16], 10 nM. Moreover, the IC50 in [19] was determined as 260 nM. Moreover, the “Ratio IC50” value in the data set on PWR-1E [21] was 885; in the data set with PC-3 [8] it was 636; with DU-145 [10] it was 219. The maximum concentration (Cmax) (in general, the maximum level reached in the sampled fluid or tissue) in [7] came to 13.5 µM. The concentration at 3 h in data set [9] was 4260 ng/mL. This molecule also gave a concentration at 24 h in data set [13] of 103 ng/mL. For the same molecule, the concentration at 1 h in data set [15] was 823 ng/mL. The same molecule gave a concentration at 6 h in data set [17] of 456 ng/mL.
